For one assay, the system named is Candida albicans. Put plainly: Antifungal activity determined against Candida albicans 10231. It counts as functional. A digest of the protocol:
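Candida albicans: an overnight-culture yeast suspension was added to compound in 2.5% DMSO in water, giving a final inoculum of about 10^2–10^3 CFU/well. Plates were incubated 40–48 h at 25 °C, and growth versus a no-compound control was read as A595. MIC was given as a range: complete inhibition at the higher concentration, viable cells at the lower.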

For assay [1], the system named is Enterococcus faecium. The assay can be described thus: Antibacterial activity determined against Enterococcus faecium ATCC 6569. It counts as functional. A digest of the protocol: (§1)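 Broth microdilution: an overnight-culture bacterial suspension was added to compound in 2.5% DMSO in water, giving a final inoculum of about 10^2–10^3 CFU/well. Plates were incubated 20–24 h at 37 °C, and growth relative to a no-compound control was read as A595. MIC was given as a range: complete inhibition at the upper concentration, viable cells at the lower.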

The subject of assay [2] is Enterococcus faecium. Put plainly: Antibacterial activity determined against Enterococcus faecium ATCC 882. It counts as functional. An outline of the steps:
as §1

The test system of assay [3] is Escherichia coli. The assay can be described thus: Antibacterial activity determined against Escherichia coli. It counts as functional. An outline of the steps:
as §1

Assay [4] deals with Escherichia coli. Put plainly: Antibacterial activity determined against gram-negativeE. coli 25922. It counts as functional. A digest of the protocol:
as §1

For assay [5], the system named is Enterococcus faecalis. Put plainly: Antibacterial activity determined against Enterococcus faecalis ATCC 11823. It counts as functional. An outline of the steps: as §1
Assay [6] concerns Enterococcus faecalis. Put plainly: Antibacterial activity determined against Enterococcus faecalis ATCC 23241. It counts as functional. A digest of the protocol:
as §1

For assay [7], the system named is Enterococcus faecalis. The assay can be described thus: Antibacterial activity determined against Enterococcus faecalis ATCC 4200. It counts as functional. A digest of the protocol: as §1
In assay [8] the test system is Enterococcus faecalis. The assay can be described thus: Antibacterial activity determined against Enterococcus faecalis ATCC 49757. It counts as functional. An outline of the steps: as §1
The next assay deals with Enterococcus hirae. Put plainly: Antibacterial activity determined against gram-positive Enterococcus hirae 29212. It counts as functional. An outline of the steps: as §1
The next assay has as its system Klebsiella pneumoniae. Put plainly: Antibacterial activity determined against gram-negativeK. pneumoniae 13383. It counts as functional. A digest of the protocol:
as §1

The subject of a further assay is Proteus vulgaris. Put plainly: Antibacterial activity determined against gram-negativeP. vulgaris 8427. It counts as functional. A digest of the protocol: as §1
A further assay relates to Pseudomonas aeruginosa. Put plainly: Antibacterial activity determined against gram-negativeP. aeruginosa 25416. It counts as functional. An outline of the steps: as §1
In assay [9] the test system is Staphylococcus aureus. Put plainly: Antibacterial activity determined against Staphylococcus aureus. It counts as functional. A digest of the protocol:
as §1

In assay [10] the test system is Staphylococcus aureus. The assay can be described thus: Antibacterial activity determined against gram-positive Staphylococcus aureus 13709. It counts as functional. An outline of the steps:
as §1

The test system of another assay is Streptococcus pyogenes. Put plainly: Antibacterial activity determined against gram-positive Streptococcus pyogenes 49399. It counts as functional. A digest of the protocol:
as §1

For a further assay, the system named is Streptococcus pneumoniae. The assay can be described thus: Antibacterial activity determined against gram-positive Streptococcus pneumoniae 6303. It counts as functional. An outline of the steps:
as §1

Assay [11] has as its system Enterococcus faecalis. Put plainly: Antibacterial activity determined against Enterococcus faecalis ATCC 828. It counts as functional. An outline of the steps:
as §1

Assay [12] in a line: Inhibition of bacterial transcription/translation.

In brackets after ≈: the same amount, converted by molar mass. A value given as a limit tells only on which side of the number the result lay.

The MIC is the lowest concentration found to suppress growth. A word on the IC50: it is the concentration at which inhibition is half-maximal. High values mean weaker potency, low ones greater potency.

In the case of `Clc1cc2nc(C3CCNCC3)n(Cc3ccc(CN4CCNCC4)cc3)c2cc1Cl`, the MIC against Candida albicans was found to be 50 µM (≈ 22.9 µg/mL); with Enterococcus faecium [1] it was 6 µM (≈ 2.75 µg/mL); against Enterococcus faecium [2] it was 6 µM (≈ 2.75 µg/mL); with Escherichia coli [3], 12 µM (≈ 5.5 µg/mL); against Escherichia coli [4] it was 12 µM (≈ 5.5 µg/mL); against Enterococcus faecalis [5], 12 µM (≈ 5.5 µg/mL). Further, the MIC in the assay with Enterococcus faecalis [6] is 6 µM (≈ 2.75 µg/mL); against Enterococcus faecalis [7], 12 µM (≈ 5.5 µg/mL); against Enterococcus faecalis [8] it was 12 µM (≈ 5.5 µg/mL); in the assay on Enterococcus hirae, 3 µM (≈ 1.38 µg/mL); in the assay with Klebsiella pneumoniae, 6 µM (≈ 2.75 µg/mL); in the assay with Proteus vulgaris, 12 µM (≈ 5.5 µg/mL). Besides, the MIC came to 12 µM (≈ 5.5 µg/mL) in the assay on Pseudomonas aeruginosa; 6 µM (≈ 2.75 µg/mL) with Staphylococcus aureus [9]; 6 µM (≈ 2.75 µg/mL) against Staphylococcus aureus [10]; 6 µM (≈ 2.75 µg/mL) in the assay on Streptococcus pyogenes; 12 µM (≈ 5.5 µg/mL) against Streptococcus pneumoniae; 6 µM (≈ 2.75 µg/mL) in the assay on Enterococcus faecalis [11]. The molecule also came in with a half-inhibitory concentration (IC50) in assay [12] above 100 µM.
As to `O=C(O)c1cn(C2CC2)c2cc(N3CCNCC3)c(F)cc2c1=O` [CIPROFLOXACIN], the MIC against Escherichia coli [3] and against Staphylococcus aureus [9] was 0.75 µM (≈ 0.249 µg/mL) each time. The molecule further had an IC50 in [12] above 100 µM.
Consider `Clc1cc2nc(C3CCNCC3)n(Cc3ccc(Cn4cncn4)cc3)c2cc1Cl`, for which the MIC against Escherichia coli [3] and with Staphylococcus aureus [9] was 12 µM (≈ 5.3 µg/mL) each time. The molecule further displayed an IC50 in assay [12] above 100 µM.
For `NCCCCNCc1ccc(Cn2c(C3CCNCC3)nc3cc(Cl)c(Cl)cc32)cc1`, the MIC in the assay on Candida albicans was above 100 µM; against Enterococcus faecium [1], 12 µM (≈ 5.53 µg/mL); with Enterococcus faecium [2], 12 µM (≈ 5.53 µg/mL); in the assay with Escherichia coli [3], 25 µM (≈ 11.5 µg/mL); with Escherichia coli [4], 25 µM (≈ 11.5 µg/mL); with Enterococcus faecalis [5] it was 12 µM (≈ 5.53 µg/mL). Besides, the MIC with Enterococcus faecalis [6] is 12 µM (≈ 5.53 µg/mL); against Enterococcus faecalis [7], 12 µM (≈ 5.53 µg/mL); against Enterococcus faecalis [8], 12 µM (≈ 5.53 µg/mL); with Enterococcus hirae it was 3 µM (≈ 1.38 µg/mL); against Klebsiella pneumoniae, 25 µM (≈ 11.5 µg/mL); with Pseudomonas aeruginosa, 25 µM (≈ 11.5 µg/mL). Also, the MIC with Staphylococcus aureus [9] was 6 µM (≈ 2.76 µg/mL); against Staphylococcus aureus [10], 6 µM (≈ 2.76 µg/mL); against Streptococcus pyogenes, 6 µM (≈ 2.76 µg/mL); with Streptococcus pneumoniae it was 25 µM (≈ 11.5 µg/mL); against Enterococcus faecalis [11], 12 µM (≈ 5.53 µg/mL). In assay [12], this molecule gave an IC50 of 50 µM.
With `Clc1cc2nc(C3CCNCC3)[nH]c2cc1Cl`, the MIC in the assay with Escherichia coli [3] and with Staphylococcus aureus [9] was above 100 µM each time. Also, the concentration for half-maximal inhibition (IC50) in [12] was above 100 µM.
Turning to `NCCCNCc1ccc(Cn2c(C3CCNCC3)nc3cc(Cl)c(Cl)cc32)cc1`, the MIC against Candida albicans is above 100 µM; against Enterococcus faecium [1], 12 µM (≈ 5.36 µg/mL); in the assay on Enterococcus faecium [2], 25 µM (≈ 11.2 µg/mL); in the assay on Escherichia coli [3], 50 µM (≈ 22.3 µg/mL); against Escherichia coli [4], 50 µM (≈ 22.3 µg/mL); with Enterococcus faecalis [5], 12 µM (≈ 5.36 µg/mL). The MIC against Enterococcus faecalis [6] was 25 µM (≈ 11.2 µg/mL); against Enterococcus faecalis [7] it was 25 µM (≈ 11.2 µg/mL); with Enterococcus faecalis [8], 12 µM (≈ 5.36 µg/mL); in the assay on Enterococcus hirae, 6 µM (≈ 2.68 µg/mL); in the assay on Klebsiella pneumoniae, 25 µM (≈ 11.2 µg/mL); in the assay on Pseudomonas aeruginosa, 25 µM (≈ 11.2 µg/mL). Besides, the MIC is 12 µM (≈ 5.36 µg/mL) with Staphylococcus aureus [9]; 12 µM (≈ 5.36 µg/mL) in the assay on Staphylococcus aureus [10]; 6 µM (≈ 2.68 µg/mL) in the assay on Streptococcus pyogenes; 25 µM (≈ 11.2 µg/mL) in the assay on Streptococcus pneumoniae; 12 µM (≈ 5.36 µg/mL) against Enterococcus faecalis [11]. The same molecule displayed an IC50 in assay [12] of 20 µM.
`NCCN(CCN)CCNCc1ccc(Cn2c(C3CCNCC3)nc3cc(Cl)c(Cl)cc32)cc1`: the MIC was above 100 µM against Candida albicans; 12 µM (≈ 6.22 µg/mL) in the assay with Escherichia coli [3]; 12 µM (≈ 6.22 µg/mL) against Escherichia coli [4]; 3 µM (≈ 1.56 µg/mL) in the assay on Enterococcus hirae; 12 µM (≈ 6.22 µg/mL) with Klebsiella pneumoniae; 25 µM (≈ 13 µg/mL) in the assay on Proteus vulgaris. In addition, the MIC in the assay on Pseudomonas aeruginosa is 12 µM (≈ 6.22 µg/mL); against Staphylococcus aureus [9] it was 3 µM (≈ 1.56 µg/mL); in the assay on Staphylococcus aureus [10], 3 µM (≈ 1.56 µg/mL); in the assay on Streptococcus pyogenes it was 3 µM (≈ 1.56 µg/mL); in the assay with Streptococcus pneumoniae, 6 µM (≈ 3.11 µg/mL). For the same molecule, the half-maximal inhibitory concentration (IC50) in assay [12] worked out at 10 µM.
Take `CCn1c(C2CCNCC2)nc2cc(Cl)c(Cl)cc21`: the MIC against Escherichia coli [3] and in the assay with Staphylococcus aureus [9] was above 100 µM each time. Besides, in [12], the IC50 is above 100 µM.
For `Clc1cc2nc(C3CCNCC3)n(Cc3ccncc3)c2cc1Cl`, the MIC in the assay with Escherichia coli [3] and in the assay on Staphylococcus aureus [9] was 50 µM (≈ 18.1 µg/mL) in each case. In addition, in [12], the IC50 is above 100 µM.
Turning to `O=[N+]([O-])c1ccc(Cn2c(C3CCNCC3)nc3cc(Cl)c(Cl)cc32)cc1`, the MIC against Escherichia coli [3] is above 100 µM; against Staphylococcus aureus [9] it was 50 µM (≈ 20.3 µg/mL). In addition, the IC50 in assay [12] is above 100 µM.
With `Fc1ccc(Cn2c(C3CCNCC3)nc3cc(Cl)c(Cl)cc32)cc1`, the MIC in the assay on Escherichia coli [3] and with Staphylococcus aureus [9] was above 100 µM in each case. Also, in assay [12], the half-maximal inhibitory concentration (IC50) was above 100 µM.

These data come from ChEMBL document CHEMBL1136237, “2-piperidin-4-yl-benzimidazoles with broad spectrum antibacterial activities” (2003).
